Key:
[1] = test system: Rattus norvegicus; experiment: Percentage of rats selecting the drug lever (% SDL) for dose 3.48(umol/kg); format: functional
Outline: (§1)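 Drugs are given ip in saline. Test sessions run under extinction and end at 50 presses on one lever. Rats must hold 85% accuracy on training days. The read-out is the percentage of rats choosing the drug lever at each dose.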

[2] = test system: Rattus norvegicus; experiment: Percentage of rats selecting the drug lever (% SDL) for dose 0.87(umol/kg); format: functional; outline: as §1
[3] = Hill coefficient of the compound
Outline: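 Rat frontal cortex (male Sprague–Dawley) homogenized in 0.32 M sucrose, preincubated twice 10 min at 37 °C; assay in 50 mM Tris HCl pH 7.4 with EDTA, ascorbate, 10 mM MgCl2, 10 µM pargyline, 200–400 µg protein. Displacement of 0.25 nM [125I]-(R)-DOI, 15 min at 37 °C, GF/C filtration, γ-counting. Triplicates, 3–4 experiments; parameters fitted by EBDA/LIGAND.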

[4] = test system: Rattus norvegicus; experiment: Percentage of rats selecting the drug lever (% SDL) for dose 1.74(umol/kg); format: functional; outline: as §1
[5] = biological target: Serotonin 2 (5-HT2) receptor (Rattus norvegicus, UniProt P30994+P08909+P14842); experiment: Binding affinity against 5-hydroxytryptamine 2 receptor from rat frontal cortex using [125]-(R)-DOI as radioligand; format: tissue-based
Outline: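 Rat frontal cortex (male Sprague–Dawley) homogenized in 0.32 M sucrose, preincubated twice 10 min at 37 °C; assay in 50 mM Tris HCl pH 7.4 with EDTA, ascorbate, 10 mM MgCl2, 10 µM pargyline, 200–400 µg protein. Triplicates, 3–4 experiments; parameters fitted by EBDA/LIGAND.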

[6] = test system: Rattus norvegicus; experiment: Percentage of rats selecting the drug lever (% SDL) for dose 5.22(umol/kg); format: functional; outline: as §1
[7] = species on record: Rattus norvegicus; experiment: Potency against LSD trained rat, activity is expressed as ED50; format: functional
[8] = test system: Rattus norvegicus; experiment: Percentage of rats selecting the drug lever (% SDL) for dose 6.96(umol/kg); format: functional; outline: as §1
[9] = test system: Rattus norvegicus; experiment: Percentage of rats selecting the drug lever (% SDL) for dose 13.91(umol/kg); format: functional; outline: as §1
[10] = test system: Rattus norvegicus; experiment: Percentage of rats selecting the drug lever (% SDL) for dose 3.48 (umol/kg); format: functional; outline: as §1
[11] = test system: Rattus norvegicus; experiment: Percentage of rats selecting the drug lever (% SDL) for dose 0.047(umol/kg); format: functional; outline: as §1
[12] = test system: Rattus norvegicus; experiment: Percentage of rats selecting the drug lever (% SDL) for dose 0.024(umol/kg); format: functional; outline: as §1
[13] = test system: Rattus norvegicus; experiment: Percentage of rats selecting the drug lever (% SDL) for dose 0.093(umol/kg); format: functional; outline: as §1
[14] = test system: Rattus norvegicus; experiment: Percentage of rats selecting the drug lever (% SDL) for dose 0.012 (umol/kg); format: functional; outline: as §1
[15] = test system: Rattus norvegicus; experiment: Percentage of rats selecting the drug lever (% SDL) for dose 0.186 (umol/kg); format: functional; outline: as §1
[16] = test system: Rattus norvegicus; experiment: Percentage of rats selecting the drug lever (% SDL) for dose 1.02(umol/kg); format: functional; outline: as §1
[17] = test system: Rattus norvegicus; experiment: Percentage of rats selecting the drug lever (% SDL) for dose 0.77(umol/kg); format: functional; outline: as §1
[18] = test system: Rattus norvegicus; experiment: Percentage of rats selecting the drug lever (% SDL) for dose 2.04(umol/kg); format: functional; outline: as §1
[19] = test system: Rattus norvegicus; experiment: Percentage of rats selecting the drug lever (% SDL) for dose 0.51(umol/kg); format: functional; outline: as §1

In the case of `CC[C@@H](C)c1cc(OC)c(CC(C)N)cc1OC` (stereo partly drawn), the SDL [1] is reported as 50%, the SDL [2] is reported as 0% and the Hill coefficient [3] is reported as 1. The SDL [4] was 25%, the Ki [5] was 7.84 nM and the SDL [6] was 80%. The ED50 [7] was 3.08 µmol/kg.

For `CCC(C)c1cc(OC)c(CC(C)N)cc1OC` (stereo not drawn), the SDL [8] was 70%, the SDL [9] was 90% and the SDL [10] was 60%. The SDL [4] was 18% and the ED50 [7] was 3.69 µmol/kg.

`CCN(CC)C(=O)[C@@H]1C=C2c3cccc4[nH]cc(c34)C[C@H]2N(C)C1` [LYSERGIDE] showed an SDL [11] of 38%, an SDL [12] of 13% and a Hill coefficient [3] of 1.18. It also gave an SDL [13] of 89%, an SDL [14] of 13% and an ED50 [7] of 0.02 µmol/kg. The SDL [15] was 100%.

In the case of `COc1cc(CC(C)N)c(OC)cc1C` (stereo not drawn) [DOM], the SDL [16] is reported as 67%, the Hill coefficient [3] is reported as 0.89 and the SDL [17] is reported as 67%. The SDL [18] was 100%, the SDL [19] was 13% and the ED50 [7] was 0.61 µmol/kg.

`CC[C@H](C)c1cc(OC)c(CC(C)N)cc1OC` (stereo partly drawn) gave a Hill coefficient [3] of 1.06, a Ki [5] of 7.87 nM and an ED50 [7] of 4.76 µmol/kg.
